What was measured:
Mus musculus [1] = test: Anxiolytic activity in albino mouse assessed as total number of entries into arms at 100 mg/kg, ip by plus-maze test; assay type: functional; details: route intraperitoneal
Summary of the method: (§1)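 Mice given compounds i.p. at 100 mg/kg in DMSO/water (1:4), about 0.1 mL, 1 h before testing; controls got 0.1 mL vehicle; n = 7–8. Housed eight per cage, 20 ± 2 °C, 12 h light/dark. Each animal did the plus-maze first, then forced swim.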

[2] = target: T1, Amine oxidase [flavin-containing] A (Rattus norvegicus, UniProt P21396); test: Inhibition of MAO-A in rat liver homogenate after 60 mins by residual activity plot; assay type: tissue-based
T1 sequence (P21396 whole entry): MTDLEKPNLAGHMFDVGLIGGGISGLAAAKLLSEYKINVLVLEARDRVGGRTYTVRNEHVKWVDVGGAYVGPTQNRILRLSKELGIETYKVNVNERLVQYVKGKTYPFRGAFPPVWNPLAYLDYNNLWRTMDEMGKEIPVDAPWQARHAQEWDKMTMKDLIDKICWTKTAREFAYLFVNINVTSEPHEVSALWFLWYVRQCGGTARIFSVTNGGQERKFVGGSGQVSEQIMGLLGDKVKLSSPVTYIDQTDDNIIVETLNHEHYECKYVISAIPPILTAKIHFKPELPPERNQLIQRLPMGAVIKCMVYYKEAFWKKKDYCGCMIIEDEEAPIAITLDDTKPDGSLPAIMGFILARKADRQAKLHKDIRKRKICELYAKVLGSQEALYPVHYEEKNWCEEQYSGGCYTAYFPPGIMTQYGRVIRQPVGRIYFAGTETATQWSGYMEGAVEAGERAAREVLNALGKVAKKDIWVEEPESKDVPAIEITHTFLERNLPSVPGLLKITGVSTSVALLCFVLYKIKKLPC

[3] = target: T2, Amine oxidase [flavin-containing] B (Rattus norvegicus, UniProt P19643); test: Inhibition of MAO-B in rat liver homogenate after 60 mins by residual activity plot; assay type: tissue-based
T2 sequence (P19643 whole entry): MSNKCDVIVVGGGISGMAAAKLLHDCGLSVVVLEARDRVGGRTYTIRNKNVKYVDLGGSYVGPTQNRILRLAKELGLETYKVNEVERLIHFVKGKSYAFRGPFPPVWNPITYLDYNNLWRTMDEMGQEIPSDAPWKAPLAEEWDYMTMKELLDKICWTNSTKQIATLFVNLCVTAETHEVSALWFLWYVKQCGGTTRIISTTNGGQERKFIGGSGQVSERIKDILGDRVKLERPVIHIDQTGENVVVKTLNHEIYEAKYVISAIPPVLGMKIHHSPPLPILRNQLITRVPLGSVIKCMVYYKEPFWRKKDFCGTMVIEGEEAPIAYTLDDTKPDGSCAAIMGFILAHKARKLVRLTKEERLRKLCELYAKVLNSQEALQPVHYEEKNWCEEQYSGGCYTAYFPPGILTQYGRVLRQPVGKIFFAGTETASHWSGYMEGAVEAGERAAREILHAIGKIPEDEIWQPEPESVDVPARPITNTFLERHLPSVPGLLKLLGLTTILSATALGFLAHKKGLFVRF

Mus musculus [4] = test: Antidepressant activity in albino mouse assessed as immobility time at 100 mg/kg, ip by forced swim test; assay type: functional; details: route intraperitoneal; summary of the method: as §1
[5] = target: T1, Amine oxidase [flavin-containing] A; test: Inhibition of MAO-A in rat liver homogenate after 60 mins by Lineweaver-Burke plot; assay type: tissue-based; details: for Activity: rat, 1 h, TDE = time-dependent effect
[6] = target: T2, Amine oxidase [flavin-containing] B; test: Inhibition of MAO-B in rat liver homogenate after 60 mins by Lineweaver-Burke plot; assay type: tissue-based; details: for Activity: rat, 1 h, TDE = time-dependent effect
Mus musculus [7] = test: Anxiolytic activity in albino mouse assessed as time spent on closed arm at 100 mg/kg, ip by plus-maze test; assay type: functional; set-up: unit not given here; details: route intraperitoneal; summary of the method: as §1

SMILES	IC50 [2]	IC50 [3]	Ki [5]	Activity [5]	Ki [6]	Activity [6]	arm entries (Mus musculus [1])	Activity (Mus musculus [4])	Activity (Mus musculus [7])
Cn1c(N/N=C(/C=C/c2ccco2)c2ccc(Cl)cc2)nc2ccccc2c1=O	31.6 µM	400 µM	80.1 µM	tde	125 µM	tde	6.75 entries	67.88%	219.5
COc1ccc(C(/C=C/c2ccco2)=N\Nc2nc3ccccc3c(=O)n2C)cc1	34.2 µM	419 µM	70.3 µM	tde	90.5 µM	tde	4.63 entries	80.38%	237.25
Cn1c(=S)[nH]c2ccccc2c1=O	3.42 µM	120 µM	30.2 µM	tde	78.3 µM	tde			
Cc1ccc(C(/C=C/c2cccs2)=N\Nc2nc3ccccc3c(=O)n2C)cc1	33.2 µM	419 µM	190 µM	tde	188 µM	tde	5.57 entries	65.57%	204.71
COc1ccc(C(/C=C/c2cccs2)=N\Nc2nc3ccccc3c(=O)n2C)cc1	27.2 µM	299 µM	185 µM	tde	184 µM	tde	8 entries	49.29%	206.29
Cc1ccc(C(/C=C/c2ccco2)=N\Nc2nc3ccccc3c(=O)n2C)cc1	90.8 µM	320 µM	181 µM	tde	179 µM	tde	5.14 entries	82.43%	238.67
Cn1c(N/N=C(/C=C/c2ccccc2)c2ccccc2)nc2ccccc2c1=O	35.1 µM	415 µM	34.2 µM	tde	70.5 µM	tde	5.37 entries	55.43%	191

Now from value to compound, other results behind:

IC50 [2]	IC50 [3]	Ki [5]	Activity [5]	Ki [6]	Activity [6]	SMILES	arm entries (Mus musculus [1])	Activity (Mus musculus [4])	Activity (Mus musculus [7])
468 µM	1.15 µM	5.1 µM	tde	0.16 µM	tde	Cn1c(N/N=C(/C=C/c2cccc(Cl)c2)c2ccccc2)nc2ccccc2c1=O	3.15 entries	54.57%	246.87
30.5 µM	470 µM	30.2 µM	tde	64.6 µM	tde	Cc1ccc(/C=C/C(=N/Nc2nc3ccccc3c(=O)n2C)c2ccccc2)cc1	6.37 entries	79.25%	216.12
9.05 µM	399 µM	1.15 µM	tde	10.6 µM	tde	COc1ccc(/C=C/C(=N/Nc2nc3ccccc3c(=O)n2C)c2ccccc2)cc1	4.5 entries	86.75%	225.38
28 µM	416 µM	28.2 µM	tde	69.1 µM	tde	Cn1c(N/N=C(/C=C/c2cccs2)c2ccc(Cl)cc2)nc2ccccc2c1=O	8.5 entries	50.39%	162.17
37.4 µM	21.2 µM	25.2 µM	tde	18.6 µM	tde	Cn1c(NN)nc2ccccc2c1=O			
3.56 µM	378 µM	1.05 µM	tde	7.8 µM	tde	Cn1c(N/N=C(/C=C/c2ccc(Cl)cc2)c2ccccc2)nc2ccccc2c1=O	2.51 entries	125.86%	284.2
		8.5 µM		3.36 µM		C#CCN(C)Cc1ccccc1 [PARGYLINE]			
